From ChEMBL document CHEMBL1833842, “1,3-Dihydro-2H-indol-2-ones derivatives: design, synthesis, in vitro antibacterial, antifungal and antitubercular study” (2011)
Values after ≈ are worked out from the molar mass of the structure shown.

Experiments:
Escherichia coli = assay: Antibacterial activity against 10^8 CFU/mL Escherichia coli MTCC 443 by broth microdilution method; format: functional
Summary of the method: (§1)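 MTCC bacterial strains from IMTECH Chandigarh were grown in Mueller-Hinton broth, which was also used to dilute the compounds. Inoculum was turbidity-adjusted to 10⁸ CFU/mL, and DMSO served as diluent. Compounds from a 2000 stock were screened first at 500, 250 and 125; actives were retested in a second dilution series. Tubes were incubated overnight at 37 °C, and MIC was the lowest concentration with no visible growth. Clear tubes were subcultured overnight at 37 °C to tell bacteriostatic from bactericidal.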

Klebsiella pneumoniae = assay: Antibacterial activity against 10^8 CFU/mL Klebsiella pneumoniae MTCC 109 by broth microdilution method; format: functional; summary of the method: as §1
Bacillus subtilis = assay: Antibacterial activity against 10^8 CFU/mL Bacillus subtilis MTCC 441 by broth microdilution method; format: functional; summary of the method: as §1
Staphylococcus aureus = assay: Antibacterial activity against 10^8 CFU/mL Staphylococcus aureus MTCC 96 by broth microdilution method; format: functional; summary of the method: as §1
Salmonella typhi = assay: Antibacterial activity against 10^8 CFU/mL Salmonella typhi MTCC 98 by broth microdilution method; format: functional, Salmonella enterica subsp. enterica serovar Typhi
Summary of the method: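 Broth microdilution in Mueller-Hinton broth with MTCC strains, inoculum adjusted by turbidity to 10⁸ CFU/mL. Compounds were diluted from DMSO. Primary screen used 500, 250 and 125 concentrations, and actives were serially diluted further. Tubes were incubated overnight at 37 °C. MIC was the lowest concentration with no visible growth. Clear tubes were subcultured overnight at 37 °C to judge bacteriostatic versus bactericidal.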

Streptococcus pyogenes = assay: Antibacterial activity against 10^8 CFU/mL Streptococcus pyogenes MTCC 442 by broth microdilution method; format: functional; summary of the method: as §1
Pseudomonas aeruginosa = assay: Antibacterial activity against 10^8 CFU/mL Pseudomonas aeruginosa MTCC 1688 by broth microdilution method; format: functional; summary of the method: as §1
Aspergillus niger = assay: Antifungal activity against 10^8 CFU/mL Aspergillus niger MTCC 282 by broth microdilution method; format: functional
Summary of the method: (§2)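 Fungal MTCC cultures came from IMTECH Chandigarh. Mueller-Hinton broth served as growth and dilution medium, with DMSO as diluent. Inoculum was set to 10⁸ CFU/mL by turbidity. Serial dilutions from a 2000 stock gave a primary screen at 500, 250 and 125, followed by a secondary dilution series for actives. MIC was the lowest concentration inhibiting growth.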

[1] = system: Mycobacterium tuberculosis; assay: Antituberculosis activity against 5 x 10^4 inoculum per tube Mycobacterium tuberculosis H37Rv after 24 hrs by Lowenstein-Jensen method; format: functional
Summary of the method: (§3)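 Conventional Lowenstein-Jensen method. Compound dilutions were made from a DMSO stock and added to liquid L-J medium, which was sterilized by inspissation. Tubes were incubated 24 h at 37 °C, then streaked with H37Rv (5 × 10⁴ bacilli per tube) harvested into 0.85% saline. Growth was checked at 12, 22 and 28 days at 37 °C against medium-only controls. MIC was the concentration giving no colonies or <20 colonies.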

[2] = system: Mycobacterium tuberculosis; assay: Antituberculosis activity against 5 x 10^4 bacilli per tube Mycobacterium tuberculosis H37Rv assessed as growth inhibition at 50 ug/mL incubated for 24 hrs measured after 28 days; format: functional; conditions: read-out: GI; summary of the method: as §3
Aspergillus clavatus = assay: Antifungal activity against 10^8 CFU/mL Aspergillus clavatus MTCC 1323 by broth microdilution method; format: functional; summary of the method: as §2
Candida albicans = assay: Antifungal activity against 10^8 CFU/mL Candida albicans MTCC 227 by broth microdilution method; format: functional; summary of the method: as §2
[3] = system: Mycobacterium tuberculosis; assay: Antituberculosis activity against 5 x 10^4 bacilli per tube Mycobacterium tuberculosis H37Rv assessed as growth inhibition at 62.5 ug/mL incubated for 24 hrs measured after 28 days; format: functional; conditions: read-out: GI; summary of the method: as §3
[4] = system: Mycobacterium tuberculosis; assay: Antituberculosis activity against 5 x 10^4 bacilli per tube Mycobacterium tuberculosis H37Rv assessed as growth inhibition at 1000 ug/mL incubated for 24 hrs measured after 28 days; format: functional; conditions: read-out: GI; summary of the method: as §3
[5] = system: Mycobacterium tuberculosis; assay: Antituberculosis activity against 5 x 10^4 bacilli per tube Mycobacterium tuberculosis H37Rv assessed as growth inhibition at 40 ug/mL incubated for 24 hrs measured after 28 days; format: functional; conditions: read-out: GI; summary of the method: as §3
[6] = system: Mycobacterium tuberculosis; assay: Antituberculosis activity against 5 x 10^4 bacilli per tube Mycobacterium tuberculosis H37Rv assessed as growth inhibition at 0.20 ug/mL incubated for 24 hrs measured after 28 days; format: functional; conditions: read-out: GI; summary of the method: as §3

Row | Molecule | MIC99 (Escherichia coli) | MIC99 (Klebsiella pneumoniae) | MIC99 (Bacillus subtilis) | MIC99 (Staphylococcus aureus) | MIC99 (Salmonella typhi; Salmonella enterica) | MIC99 (Streptococcus pyogenes) | MIC99 (Pseudomonas aeruginosa) | MIC (Aspergillus niger) | MIC [1] | inhibition of growth at 50 µg/mL [2] | MIC (Aspergillus clavatus) | MIC (Candida albicans) | inhibition of growth at 62.5 µg/mL [3] | MIC99 (Salmonella typhi; Salmonella enterica subsp. enterica serovar Typhi) | inhibition of growth at 1000 µg/mL [4] | inhibition of growth at 40 µg/mL [5] | inhibition of growth at 0.2 µg/mL [6]
1 | O=C(O)c1cn(C2CC2)c2cc(N3CCNCC3)c(F)cc2c1=O [CIPROFLOXACIN] | 25 µg/mL (≈ 75.4 µM) | 25 µg/mL (≈ 75.4 µM) | 50 µg/mL (≈ 151 µM) | 50 µg/mL (≈ 151 µM) | 25 µg/mL (≈ 75.4 µM) | 50 µg/mL (≈ 151 µM) | 25 µg/mL (≈ 75.4 µM) |  |  |  |  |  |  |  |  |  | 
2 | CC1(C)S[C@@H]2[C@H](NC(=O)[C@H](N)c3ccccc3)C(=O)N2[C@H]1C(=O)O [AMPICILLIN] | 100 µg/mL (≈ 286 µM) | 100 µg/mL (≈ 286 µM) | 100 µg/mL (≈ 286 µM) | 250 µg/mL (≈ 715 µM) | 100 µg/mL (≈ 286 µM) | 100 µg/mL (≈ 286 µM) | 100 µg/mL (≈ 286 µM) |  |  |  |  |  |  |  |  |  | 
3 | CC1=C(c2nnc(/N=C3\C(=O)Nc4ccc(F)cc43)s2)C(c2ccccc2)NC(=O)N1 (centres undefined) | 100 µg/mL (≈ 230 µM) | 100 µg/mL (≈ 230 µM) | 100 µg/mL (≈ 230 µM) | 62.5 µg/mL (≈ 144 µM) | 100 µg/mL (≈ 230 µM) | 100 µg/mL (≈ 230 µM) | 62.5 µg/mL (≈ 144 µM) | 100 µg/mL (≈ 230 µM) | 50 µg/mL (≈ 115 µM) | 99% | 200 µg/mL (≈ 460 µM) | 100 µg/mL (≈ 230 µM) |  |  |  |  | 
4 | CC1=C(c2nnc(/N=C3\C(=O)Nc4ccc([N+](=O)[O-])cc43)s2)C(c2ccccc2)NC(=O)N1 (centres undefined) | 62.5 µg/mL (≈ 135 µM) | 200 µg/mL (≈ 433 µM) | 200 µg/mL (≈ 433 µM) | 200 µg/mL (≈ 433 µM) | 200 µg/mL (≈ 433 µM) | 250 µg/mL (≈ 542 µM) | 100 µg/mL (≈ 217 µM) | 250 µg/mL (≈ 542 µM) | 62.5 µg/mL (≈ 135 µM) |  | 500 µg/mL (≈ 1080 µM) | 250 µg/mL (≈ 542 µM) | 99% |  |  |  | 
5 | COC1=CC(=O)C[C@@H](C)[C@]12Oc1c(Cl)c(OC)cc(OC)c1C2=O [GRISEOFULVIN] |  |  |  |  |  |  |  | 100 µg/mL (≈ 283 µM) |  |  | 100 µg/mL (≈ 283 µM) | 500 µg/mL (≈ 1420 µM) |  |  |  |  | 
6 | GENTAMICIN | 0.05 µg/mL | 0.05 µg/mL | 0.5 µg/mL | 0.25 µg/mL |  | 0.5 µg/mL | 1 µg/mL |  |  |  |  |  |  | 1 µg/mL |  |  | 
7 | NYSTATIN |  |  |  |  |  |  |  | 100 µg/mL |  |  | 100 µg/mL | 100 µg/mL |  |  |  |  | 
8 | CC1=C(c2nnc(/N=C3\C(=O)Nc4ccc(Cl)cc43)s2)C(c2ccccc2)NC(=S)N1 (centres undefined) | 200 µg/mL (≈ 428 µM) | 200 µg/mL (≈ 428 µM) | 100 µg/mL (≈ 214 µM) | 200 µg/mL (≈ 428 µM) | 200 µg/mL (≈ 428 µM) | 200 µg/mL (≈ 428 µM) | 100 µg/mL (≈ 214 µM) | 500 µg/mL (≈ 1070 µM) | 62.5 µg/mL (≈ 134 µM) |  | 500 µg/mL (≈ 1070 µM) | 500 µg/mL (≈ 1070 µM) | 99% |  |  |  | 
9 | CC1=C(c2nnc(/N=C3\C(=O)Nc4ccccc43)s2)C(c2ccccc2)NC(=O)N1 (centres undefined) | 500 µg/mL (≈ 1200 µM) | 250 µg/mL (≈ 600 µM) | 500 µg/mL (≈ 1200 µM) | 500 µg/mL (≈ 1200 µM) | 250 µg/mL (≈ 600 µM) | 500 µg/mL (≈ 1200 µM) | 250 µg/mL (≈ 600 µM) | 250 µg/mL (≈ 600 µM) | 1000 µg/mL (≈ 2400 µM) |  | 250 µg/mL (≈ 600 µM) | 250 µg/mL (≈ 600 µM) |  |  | 98% |  | 
10 | CO[C@H]1/C=C/O[C@@]2(C)Oc3c(C)c(O)c4c(O)c(c(/C=N/N5CCN(C)CC5)c(O)c4c3C2=O)NC(=O)/C(C)=C\C=C\[C@H](C)[C@H](O)[C@@H](C)[C@@H](O)[C@@H](C)[C@H](OC(C)=O)[C@@H]1C [RIFAMPIN] |  |  |  |  |  |  |  |  | 40 µg/mL (≈ 48.6 µM) |  |  |  |  |  |  | 98% | 
11 | NNC(=O)c1ccncc1 [ISONIAZID] |  |  |  |  |  |  |  |  | 0.2 µg/mL (≈ 1.46 µM) |  |  |  |  |  |  |  | 99%
